In ChEMBL document CHEMBL4033790, “Design and Synthesis of Novel Deuterated Ligands Functionally Selective for the γ-Aminobutyric Acid Type A Receptor (GABAAR) α6 Subtype with Improved Metabolic Stability and Enhanced Bioavailability” (J Med Chem, 2018):

What was measured:
[1] = AUC (0 to 12 hrs) in Wistar rat plasma at 10 mg/kg, ip administered as single dose by HPLC-MS/MS analysis; assay type: ADME, organism-based; set-up: time < 12 hr, dose 10 mg/kg, route intraperitoneal
Brain [2] = assay: AUC (0 to 24 hrs) in Wistar rat brain at 2 mg/kg administered as single dose via oral gavage by HPLC-MS/MS analysis; assay type: ADME, organism-based; set-up: time < 24 hr, dose 2 mg/kg, route oral; details: in vivo
[3] = Terminal elimination half-life in Wistar rat brain at 2 mg/kg administered as single dose via oral gavage by HPLC-MS/MS analysis; assay type: ADME, organism-based; details: read-out: beta t1/2 (converted)
Summary of the method: (§1)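 Male Wistar rats (250–350 g) received a single 2 mg/kg dose, by oral gavage or IV, from nanoemulsion formulations. Three rats per time point were sampled for plasma and brain at 5, 30, 120, 480 and 1440 min. Compound levels were measured by HPLC-MS/MS after solid-phase extraction; oral bioavailability was derived from plasma AUCs for the two routes.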

Brain [4] = assay: AUC (0 to 24 hrs) in Wistar rat brain at 2 mg/kg, iv administered as single dose by HPLC-MS/MS analysis; assay type: ADME, organism-based; set-up: time < 24 hr, dose 2 mg/kg, route intravenous; details: in vivo
[5] = Cmax in Wistar rat plasma at 2 mg/kg, iv administered as single dose measured at 5 to 1440 mins post dose by HPLC-MS/MS analysis; assay type: ADME, organism-based; set-up: dose 2 mg/kg, route intravenous
Summary of the method: (§2)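 Absolute oral bioavailability study in Wistar rats: single 2 mg/kg dose by oral gavage or IV, using nanoemulsion formulations. Three rats per time point (5, 30, 120, 480, 1440 min). Plasma and brain were extracted by solid phase extraction and levels measured by HPLC-MS/MS. Bioavailability was calculated from plasma AUC for the two routes.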

[6] = Metabolic stability in mouse liver microsomes assessed as parent compound remaining at 10 uM after 60 mins by LC-MS analysis; assay type: ADME, microsome; details: read-out: Stability
Summary of the method: (§3)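 The 60 min samples of the microsomal incubation (10 μM compound, human or mouse liver microsomes at 0.5 mg/mL, NADPH regenerating system, 37 °C) were analysed by LC-MS. Detection used SIM mode with dual ESI/APCI ionization, calibrated to the retention times and masses of the parent and its O-demethylated metabolites. Peak intensities were measured.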

[7] = AUC (0 to 24 hrs) in Wistar rat plasma at 2 mg/kg administered as single dose via oral gavage by HPLC-MS/MS analysis; assay type: ADME, organism-based; set-up: dose 2 mg/kg, time < 24 hr, route oral
[8] = Tmax in Wistar rat brain at 2 mg/kg, iv administered as single dose by HPLC-MS/MS analysis; assay type: ADME, organism-based; summary of the method: as §1
[9] = Ratio of brain AUC (0 to t) to plasma AUC (0 to t), Kp of the compound in Wistar rat at 10 mg/kg, ip administered as single dose by HPLC-MS/MS analysis; assay type: ADME, organism-based
[10] = Terminal elimination half-life in Wistar rat plasma at 2 mg/kg administered as single dose via oral gavage by HPLC-MS/MS analysis; assay type: ADME, organism-based; details: read-out: beta t1/2 (converted); summary of the method: as §1
[11] = Cmax in Wistar rat brain at 2 mg/kg administered as single dose via oral gavage measured at 5 to 1440 mins post dose by HPLC-MS/MS analysis; assay type: ADME, organism-based; set-up: dose 2 mg/kg, route oral
Summary of the method: (§4)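 Male Wistar rats (250-350 g) received a single 2 mg/kg dose, nanoemulsion formulation, by oral gavage or IV. Three rats per time point (5, 30, 120, 480, 1440 min); plasma and brain collected. Compound extracted by solid-phase extraction and quantified by HPLC-MS/MS. Absolute oral bioavailability was calculated from plasma AUC after the two routes.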

[12] = Cmax in Wistar rat plasma at 2 mg/kg administered as single dose via oral gavage measured at 5 to 1440 mins post dose by HPLC-MS/MS analysis; assay type: ADME, organism-based; set-up: dose 2 mg/kg, route oral; summary of the method: as §2
[13] = Tmax in Wistar rat brain at 10 mg/kg, ip administered as single dose by HPLC-MS/MS analysis; assay type: ADME, organism-based
Summary of the method: (§5)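 Male Wistar rats (250–350 g) received a single i.p. dose of 10 mg/kg as a 5 mg/ml suspension in 85% water, 14% propylene glycol and 1% Tween 80. Three rats per time point were sacrificed at 5, 20, 60, 180 and 720 min for plasma and brain. Samples were cleaned up by solid-phase extraction and quantified by HPLC-MS/MS.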

Brain [14] = assay: Oral bioavailability in Wistar rat brain at 2 mg/kg administered as single dose via gavage by HPLC-MS/MS analysis; assay type: ADME, organism-based; details: in vivo; summary of the method: as §4
[15] = Terminal elimination half-life in Wistar rat brain at 2 mg/kg, iv administered as single dose by HPLC-MS/MS analysis; assay type: ADME, organism-based; details: read-out: beta t1/2 (converted); summary of the method: as §4
[16] = Cmax in Wistar rat plasma at 10 mg/kg, ip administered as single dose measured at 5 to 720 mins post dose by HPLC-MS/MS analysis; assay type: ADME, organism-based; set-up: dose 10 mg/kg, route intraperitoneal
Summary of the method: (§6)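 Male Wistar rats (250-350 g) given a single 10 mg/kg i.p. dose of a 5 mg/ml suspension in 85% distilled water, 14% propylene glycol, 1% Tween 80. Three rats per time point (5, 20, 60, 180, 720 min). Blood and brain were collected after sacrifice. Drug was recovered by solid phase extraction and quantified by HPLC-MS/MS.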

[17] = Cmax in Wistar rat brain at 2 mg/kg, iv administered as single dose measured at 5 to 1440 mins post dose by HPLC-MS/MS analysis; assay type: ADME, organism-based; set-up: dose 2 mg/kg, route intravenous; summary of the method: as §2
[18] = Tmax in Wistar rat plasma at 2 mg/kg, iv administered as single dose by HPLC-MS/MS analysis; assay type: ADME, organism-based; summary of the method: as §1
Brain [19] = assay: AUC (0 to 12 hrs) in Wistar rat brain at 10 mg/kg, ip administered as single dose by HPLC-MS/MS analysis; assay type: ADME, organism-based; set-up: dose 10 mg/kg, time < 12 hr, route intraperitoneal; details: in vivo
[20] = Tmax in Wistar rat plasma at 10 mg/kg, ip administered as single dose by HPLC-MS/MS analysis; assay type: ADME, organism-based; summary of the method: as §5
[21] = Cmax in Wistar rat brain at 10 mg/kg, ip administered as single dose measured at 5 to 720 mins post dose by HPLC-MS/MS analysis; assay type: ADME, organism-based; set-up: dose 10 mg/kg, route intraperitoneal; summary of the method: as §6
Rattus norvegicus = assay: Hyperlocomotor activity in Wistar rat assessed as total distance travelled at 3 to 10 mg/kg, ip after 60 mins; assay type: ADME, organism-based; details: in vivo, 1 h
[22] = Tmax in Wistar rat plasma at 2 mg/kg administered as single dose via oral gavage by HPLC-MS/MS analysis; assay type: ADME, organism-based; summary of the method: as §1
[23] = Tmax in Wistar rat brain at 2 mg/kg administered as single dose via oral gavage by HPLC-MS/MS analysis; assay type: ADME, organism-based; summary of the method: as §1
[24] = Terminal elimination half-life in Wistar rat plasma at 10 mg/kg, ip administered as single dose by HPLC-MS/MS analysis; assay type: ADME, organism-based; details: read-out: beta t1/2 (converted); summary of the method: as §5
[25] = Terminal elimination half-life in Wistar rat brain at 10 mg/kg, ip administered as single dose by HPLC-MS/MS analysis; assay type: ADME, organism-based; details: read-out: beta t1/2 (converted); summary of the method: as §5
[26] = Metabolic stability in human liver microsomes assessed as parent compound remaining at 10 uM after 60 mins by LC-MS analysis; assay type: ADME, microsome; details: read-out: Stability; summary of the method: as §3
Mus musculus = assay: Hyperlocomotor activity in C57BL/6 mouse assessed as total distance travelled at 3 to 10 mg/kg, ip after 60 mins; assay type: ADME, organism-based; details: in vivo, 1 h
[27] = AUC (0 to 24 hrs) in Wistar rat plasma at 2 mg/kg, iv administered as single dose by HPLC-MS/MS analysis; assay type: ADME, organism-based; set-up: dose 2 mg/kg, time < 24 hr, route intravenous
[28] = Terminal elimination half-life in Wistar rat plasma at 2 mg/kg, iv administered as single dose by HPLC-MS/MS analysis; assay type: ADME, organism-based; details: read-out: beta t1/2 (converted); summary of the method: as §1

In the case of `[2H]C([2H])([2H])Oc1ccc(-n2nc3c4ccc(OC)cc4[nH]cc-3c2=O)cc1`, the AUC(0-t) at 12 h [1] is reported as 24.2 µg·h/mL, the AUC (Brain [2]) is reported as 513.12 ng·h/g and the half-life [3] is reported as 4.2 h. For the same compound, the AUC (Brain [4]) was 573.46 ng·h/g, the Cmax [5] was 0.728 µg/mL and the remaining at 1 h, 10 µM [6] was 92.8%. It also gave an AUC(0-t) at 24 h [7] of 3 µg·h/mL, a Tmax [8] of 1.36 h and a Kp [9] of 0.13. The half-life [10] was 1.4 h, the Cmax [11] was 67.3 ng/g and the Cmax [12] was 0.222 µg/mL. For the same compound, the Tmax [13] was 2.33 h, the F (Brain [14]) was 89.5% and the half-life [15] was 4.34 h. It also gave a Cmax [16] of 4.43 µg/mL, a Cmax [17] of 71.9 ng/g and a Tmax [18] of 0 h. The AUC (Brain [19]) was 3350.72 ng·h/g, the Tmax [20] was 1.67 h and the Cmax [21] was 587 ng/g. The Activity (Rattus norvegicus) was “Toxic”, the Tmax [22] was 5.5 h and the Tmax [23] was 3.5 h. The half-life [24] was 3.54 h, the half-life [25] was 2.28 h and the remaining at 1 h, 10 µM [26] was 91.7%. The Activity (Mus musculus) was “Toxic”, the AUC(0-t) at 24 h [27] was 3 µg·h/mL and the half-life [28] was 1.95 h.

In the case of `COc1ccc(-n2nc3c4ccc(OC)cc4[nH]cc-3c2=O)cc1`, the AUC(0-t) at 12 h [1] is reported as 28.8 µg·h/mL, the AUC (Brain [2]) is reported as 708.21 ng·h/g and the half-life [3] is reported as 12.7 h. It also gave an AUC (Brain [4]) of 857.8 ng·h/g, a Cmax [5] of 0.597 µg/mL and a remaining at 1 h, 10 µM [6] of 80.3%. The AUC(0-t) at 24 h [7] was 1.27 µg·h/mL, the Tmax [8] was 0.86 h and the Kp [9] was 0.08. For the same compound, the half-life [10] was 9 h, the Cmax [11] was 67.3 ng/g and the Cmax [12] was 0.173 µg/mL. The Tmax [13] was 2.33 h, the F (Brain [14]) was 82.6% and the half-life [15] was 10.9 h. For the same compound, the Cmax [16] was 5.05 µg/mL, the Cmax [17] was 84.5 ng/g and the Tmax [18] was 0 h. The AUC (Brain [19]) was 2177.98 ng·h/g, the Tmax [20] was 1 h and the Cmax [21] was 352 ng/g. For the same compound, the Activity (Rattus norvegicus) was “Toxic”, the Tmax [22] was 2 h and the Tmax [23] was 1.5 h. It also gave a half-life [24] of 1.51 h, a half-life [25] of 1.96 h and a remaining at 1 h, 10 µM [26] of 86.1%. For the same compound, the Activity (Mus musculus) was “Toxic”, the AUC(0-t) at 24 h [27] was 1.89 µg·h/mL and the half-life [28] was 5.29 h.
